Runt-CBFb FRET: inhibitors of RUNX1 Runt–CBFb binding, primary screen, biochemical, FRET, Cerulean-Runt, Venus-CBFb, uHTS; Runt-related transcription factor 1 (Homo sapiens) + Core-binding factor subunit beta …; Cerulean-Runt/Venus-CBFb FRET ratio 530/480, 1 h; inhibition, % at 20 µM; 220,000 compounds, 0.46% hits; AID 1496, 2009;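 active means inhibition over about 50% at 20 µM in the single-dose screen, limit read from the data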
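Reagent – Venus-CBFb binding partner, 100 nM · Assay system – Cerulean-tagged RUNX1 Runt domain (FRET donor) fusion protein · Input – 100 nM per protein · Incubation – two 1 h room-temperature incubations shielded from light · Measured by – FRET fluorescence · Medium – Tris buffer pH 7.5 with salts and BSA · Benchmarks – unlabeled CBFb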
Runt-SMMHC FRET: inhibitors of RUNX1 Runt–CBFb-SMMHC binding, primary screen, biochemical, FRET, Cerulean-Runt, Venus-CBFb-SMMHC, uHTS; Runt-related transcription factor 1 (Homo sapiens) + Core-binding factor subunit beta …; Cerulean-Runt/Venus-CBFb-SMMHC FRET ratio 530/480, 1 h; inhibition, % at 20 µM; 220,000 compounds, 0.74% hits;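 active means mean inhibition across duplicate retests at 20 µM reaching about 50%, limit read from the data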;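 further: inhibitors lower the FRET ratio by blocking Runt binding to CBFb-SMMHC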
RanGTP-Impb inh: inhibitors of RanGTP-importin-beta interaction, primary screen, biochemical, FRET, CFP-Ran, YFP-importin-beta, homogeneous. inhibition, % (concentration not given with the values). 300,000 compounds, 1.1% hits. Ran GTPase (GTP-bound) - importin-beta complex. cell-free CFP-Ran/YFP-importin-beta FRET ratio;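 active means more than half of the replicate wells show a fall in the fluorescence ratio signal beyond about 16%, limit read from the data, passing the limit was not always enough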
HDAC3 inh: HDAC3 deacetylase inhibitors, primary screen, biochemical, fluorescence, cell-free homogeneous; inhibition, % at 8.3 µM; 320,000 compounds, 0.15% hits; recombinant HDAC3, fluorogenic peptide/trypsin coupled; Histone deacetylase 3 (Homo sapiens), O15379; in the data active means inhibition above about 26%, passing the limit was not always enough
Target sequence (O15379 whole entry, looked up): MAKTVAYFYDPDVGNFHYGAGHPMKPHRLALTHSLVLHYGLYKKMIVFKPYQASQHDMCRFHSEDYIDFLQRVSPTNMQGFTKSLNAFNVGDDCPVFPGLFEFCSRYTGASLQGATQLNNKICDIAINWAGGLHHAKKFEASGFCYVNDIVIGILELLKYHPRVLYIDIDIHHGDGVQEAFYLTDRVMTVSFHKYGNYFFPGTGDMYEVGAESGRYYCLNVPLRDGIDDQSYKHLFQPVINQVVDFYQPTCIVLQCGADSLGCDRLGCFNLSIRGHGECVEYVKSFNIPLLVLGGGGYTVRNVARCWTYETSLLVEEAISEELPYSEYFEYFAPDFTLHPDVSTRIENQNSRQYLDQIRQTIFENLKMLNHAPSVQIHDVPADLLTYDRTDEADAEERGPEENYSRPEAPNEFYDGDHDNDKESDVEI
LANA-H2A inh: blockers of LANA interaction with H2A/H2B – biochemical, FP readout, HTS, primary screen; inhibition, % (concentration not given with the values); cell-free LANA-H2A/H2B peptide, fluorescence polarization; 320,000 compounds, 0.6% hits; in the data active means inhibition mostly above about 10%, no sharp cut-off; inactive means mostly below about 6.7%
CaV13 ICDI inh: Primary screen for inhibitors of IQ motif and Ca2+-dependent inactivation inhibitor domain binding in CACNA1D, Förster resonance energy transfer in living cells, … | HEK cells, CFP/YFP FRET ICDI-IQ, plate reader, 10 min; percent FRET-ratio fall versus neutral wells | inhibition, % at 12.3 µM | 340,000 compounds, 0.098% hits;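 active means mean replicate inhibition of at least 30% and at least 1% of replicates passing that level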
Numbers stand for hits. Shown are actives, neighbours in structure and some others; about 1.9% of the full set was active somewhere.

Screening Cc1cccn2c(=O)c3cc(C(=O)NCC4CCCO4)c(=N)n(C4CCCCC4)c3nc12 (stereo not given) returned RanGTP-Impb inh active, HDAC3 inh inactive, LANA-H2A inh inactive and CaV13 ICDI inh inactive.
Cc1ccc(S(=O)(=O)N[C@@H](C)C(=O)N2CCC(C(=O)N3CCC[C@H]3C(=O)O)CC2)cc1 was read as Runt-CBFb FRET inactive, Runt-SMMHC FRET inactive, RanGTP-Impb inh inactive, HDAC3 inh inactive and LANA-H2A inh 7.6.
Screening COC(=O)C1=C(C)N=C2SC(C#N)=C(N)N2C1c1ccc(OCc2ccccc2)cc1 (stereo not given) returned Runt-CBFb FRET inactive, Runt-SMMHC FRET inactive, RanGTP-Impb inh 25, HDAC3 inh inactive and LANA-H2A inh inactive.
Screening CCOC(=O)C1Cc2ccccc2CN1 (stereo not given) returned Runt-CBFb FRET inactive, Runt-SMMHC FRET inactive, RanGTP-Impb inh inactive, HDAC3 inh inactive, LANA-H2A inh inactive and CaV13 ICDI inh inactive.
O=S(=O)(NCc1csc(-c2cccs2)n1)c1ccccc1 was read as Runt-CBFb FRET inactive, Runt-SMMHC FRET inactive, RanGTP-Impb inh inactive, LANA-H2A inh inactive and CaV13 ICDI inh inactive.
Screening O=C(COc1ncnc2c1cnn2-c1ccccc1)Nc1ccc(S(=O)(=O)N2CCCCC2)cc1 returned Runt-CBFb FRET inactive, Runt-SMMHC FRET inactive, RanGTP-Impb inh inactive, HDAC3 inh inactive, LANA-H2A inh inactive and CaV13 ICDI inh inactive.
For CC(=O)Nc1ccc2ccccc2c1 the results were Runt-CBFb FRET inactive, Runt-SMMHC FRET inactive, RanGTP-Impb inh inactive, HDAC3 inh inactive and LANA-H2A inh inactive.
For CCC(C)NC(=S)N1CCN(Cc2ccc3c(c2)OCO3)CC1 (stereo not given) the results were Runt-CBFb FRET inactive, Runt-SMMHC FRET inactive, RanGTP-Impb inh inactive, HDAC3 inh inactive, LANA-H2A inh inactive and CaV13 ICDI inh 133.3.
For Cc1nc(-c2ccccc2)nc2sc(C(=O)c3ccc(F)cc3)c(N)c12 the results were Runt-CBFb FRET inactive, Runt-SMMHC FRET inactive, RanGTP-Impb inh inactive, HDAC3 inh inactive, LANA-H2A inh inactive and CaV13 ICDI inh inactive.
Screening COc1ccc(-c2cc(C(=O)N3CCOCC3)c3cc(C)ccc3n2)cc1 returned Runt-CBFb FRET inactive, Runt-SMMHC FRET inactive, RanGTP-Impb inh inactive, HDAC3 inh inactive, LANA-H2A inh 18 and CaV13 ICDI inh inactive.
CCOC(=O)c1ccc(NC(=O)N2CCN(c3ccccc3OC)CC2)cc1 was read as Runt-CBFb FRET inactive, Runt-SMMHC FRET inactive, RanGTP-Impb inh 27.2, HDAC3 inh inactive, LANA-H2A inh inactive and CaV13 ICDI inh inactive.
Cc1cc(C)c2c(N=NN(C)C)[nH]nc2n1 was read as Runt-CBFb FRET inactive, Runt-SMMHC FRET inactive, RanGTP-Impb inh inactive, HDAC3 inh inactive, LANA-H2A inh inactive and CaV13 ICDI inh inactive.
Screening COC(=O)C1=C(C)N=C2SC(C#N)=C(N)N2C1c1cc(OC)c(OC)c(OC)c1 (stereo not given) returned Runt-CBFb FRET inactive, Runt-SMMHC FRET inactive, RanGTP-Impb inh inactive, HDAC3 inh inactive and LANA-H2A inh inactive.
Screening COc1ccc(-n2c(O)c(C=Nc3ccccc3)c3ccccc3c2=O)cc1 returned Runt-CBFb FRET inactive, Runt-SMMHC FRET 90, RanGTP-Impb inh inconclusive, HDAC3 inh inactive, LANA-H2A inh inactive and CaV13 ICDI inh inactive.
`O=C(Cc1n[nH]c(=O)c2ccccc12)N/N=C/c1cc2c(cc1Cl)OCO2` gave RanGTP-Impb inh inactive, HDAC3 inh inactive, LANA-H2A inh inactive and CaV13 ICDI inh inactive.
`COc1ccc(NC2CCCN(C(=O)CCN3CCCC3=O)C2)cc1` (stereo not given) gave RanGTP-Impb inh inactive, HDAC3 inh inactive, LANA-H2A inh inactive and CaV13 ICDI inh inactive.
